One test deals with SK-BR-3. Put plainly: Antiproliferative activity against estrogen receptor deficient human SKBR3 cells after 72 hrs. It counts as functional, cell-based. Particulars: SK-BR-3, 72 h. Put shortly:
(§1)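 Proliferation inhibition was measured in MCF-7 (ER-expressing) and SKBr3 (ER-lacking) human breast cancer cells. IC50 was taken as the concentration giving 50% inhibition.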

For test [1], the system named is MCF7. Nature of the test: Antiproliferative activity against human MCF7 cells expressing estrogen receptor after 72 hrs. It is filed as functional, cell-based. The conditions noted are these: MCF7, 72 h. Put shortly:
as §1

Test [2] deals with T1, Estrogen receptor (Homo sapiens) (UniProt P03372).
T1 sequence (whole entry): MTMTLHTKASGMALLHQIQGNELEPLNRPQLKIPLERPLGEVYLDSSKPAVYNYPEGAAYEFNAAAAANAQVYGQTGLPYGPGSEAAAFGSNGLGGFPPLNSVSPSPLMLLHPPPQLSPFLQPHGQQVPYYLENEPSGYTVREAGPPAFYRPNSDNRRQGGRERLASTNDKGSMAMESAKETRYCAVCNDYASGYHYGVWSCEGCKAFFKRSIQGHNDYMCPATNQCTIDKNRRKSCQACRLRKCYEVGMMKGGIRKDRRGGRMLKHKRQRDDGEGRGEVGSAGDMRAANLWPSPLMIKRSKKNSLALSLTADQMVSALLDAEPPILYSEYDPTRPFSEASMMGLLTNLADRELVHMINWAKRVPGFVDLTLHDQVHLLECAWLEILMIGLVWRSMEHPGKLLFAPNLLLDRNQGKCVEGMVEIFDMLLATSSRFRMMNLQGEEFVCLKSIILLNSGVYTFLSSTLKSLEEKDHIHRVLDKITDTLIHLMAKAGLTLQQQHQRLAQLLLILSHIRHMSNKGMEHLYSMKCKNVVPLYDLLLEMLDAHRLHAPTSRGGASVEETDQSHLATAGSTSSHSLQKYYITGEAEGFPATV
Nature of the test: Relative binding affinity to estrogen receptor-alpha (unknown origin).

Test [3] concerns MCF7. Nature of the test: Ratio of IC50 for estrogen receptor deficient human […] cells to IC50 for human MCF7 cells expressing estrogen receptor. It counts as functional.

Molecules are shown by their SMILES.

Broadly, the IC50 is the concentration at which inhibition is half-maximal. As for `CO[C@H]1/C=C\C=C(/C)C(=O)NC2=CC(=O)C(NCc3cn(CCOc4ccc([C@H]5C[C@]6(C)[C@@H](O)CC[C@H]6[C@@H]6CCc7cc(O)ccc7[C@H]65)cc4)nn3)=C(C[C@@H](C)C[C@H](OC)[C@H](O)[C@@H](C)/C=C(\C)[C@@H]1OC(N)=O)C2=O` (stereo in doubt), the IC50 in the test on SK-BR-3 was 710 nM; with MCF7 [1], 1150 nM.

For the molecule `C#CCN(C)CCOc1ccc([C@H]2C[C@]3(C)[C@@H](O)CC[C@H]3[C@@H]3CCc4cc(O)ccc4[C@H]32)cc1`, in test [2], the RBA turned out to be 39%.

`COc1cccc2c1C(=O)c1c(O)c3c(c(O)c1C2=O)C[C@@](O)(/C(CO)=N/NC(=O)c1ccc(OCCOCCOCCOCCOCc2cn(CCOCCOCCOCCN(C)CCOc4ccc([C@H]5C[C@]6(C)[C@@H](O)CC[C@H]6[C@@H]6CCc7cc(O)ccc7[C@H]65)cc4)nn2)cc1)C[C@@H]3O[C@H]1C[C@H](N)[C@H](O)[C@H](C)O1`: in the test with MCF7 [3], the “Ratio IC50” value is 7.

Regarding `CO[C@@]12[C@H](COC(N)=O)C3=C(C(=O)C(C)=C(NCc4cn(CCOCCOCCOc5ccc([C@H]6C[C@]7(C)[C@@H](O)CC[C@H]7[C@@H]7CCc8cc(O)ccc8[C@H]76)cc5)nn4)C3=O)N1C[C@H]1[C@@H]2N1C` (stereo not given in full), the RBA in test [2] was determined as 7%.

`CO[C@H]1/C=C\C=C(/C)C(=O)NC2=CC(=O)C(NCCCCCNC(=O)c3ccc(CC4CCCCc5c(nnn5CCOc5ccc([C@H]6C[C@]7(C)[C@@H](O)CC[C@H]7[C@@H]7CCc8cc(O)ccc8[C@H]76)cc5)C4(F)F)cc3)=C(C[C@@H](C)C[C@H](OC)[C@H](O)[C@@H](C)/C=C(\C)[C@@H]1OC(N)=O)C2=O` (stereo in doubt): the IC50 in the test on MCF7 [1] stood at 15200 nM.

For `COC1=C2C[C@@H](C)C[C@H](OC)[C@H](O)[C@@H](C)/C=C(\C)[C@H](OC(N)=O)[C@@H](OC)/C=C\C=C(/C)C(=O)NC(=CC1=O)C2=O` [GELDANAMYCIN], the IC50 stood at 8.5 nM in the test with SK-BR-3 and 9.8 nM with MCF7 [1].

Turning to `CO[C@H]1/C=C\C=C(/C)C(=O)NC2=CC(=O)C(NCCOCCOCCOCCc3cn(CN(C)CCOc4ccc([C@H]5C[C@]6(C)[C@@H](O)CC[C@H]6[C@@H]6CCc7cc(O)ccc7[C@H]65)cc4)nn3)=C(C[C@@H](C)C[C@H](OC)[C@H](O)[C@@H](C)/C=C(\C)[C@@H]1OC(N)=O)C2=O` (stereo in doubt), the IC50 in the test with SK-BR-3 was 41 nM; with MCF7 [1], 102 nM.

Values taken from ChEMBL document CHEMBL2390943, “Synthesis and preliminary evaluation steroidal antiestrogen-geldanamycin conjugates” (Bioorg Med Chem Lett, 2013).
